ChEMBL document CHEMBL2380204, “Discovery of a new HIV-1 inhibitor scaffold and synthesis of potential prodrugs of indazoles” (Bioorg Med Chem Lett, 2013)
In brackets after ≈: the same amount, converted by molar mass.

Experiments:
[1] = Therapeutic index, ratio of TC50 for human MT4 cells to EC50 for Human immunodeficiency virus 1 NL43 infected in human MT4 cells; type: cell-based; details: read-out: TI
Outline: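 Index calculated as TC50/EC50. TC50 and EC50 are each the mean of two experiments.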

[2] = Cytotoxicity against human MT4 cells by WST1 assay; type: cell-based; details: read-out: TC50 (the source's name)
Outline: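 TC50 defined as 50% toxic concentration. Values are the mean of two experiments, with SD normally under 20%.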

[3] = tested on: Human immunodeficiency virus 1; experiment: Antiviral activity against 0.0005 MOI Human immunodeficiency virus 1 NL43 infected in human MT4 cells assessed as protection against virus-induced cytopathicity after 4 days by WST1 assay; type: functional, organism-based; details: Human immunodeficiency virus 1, NL43, MT4, 96 h
Outline: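 Antiviral EC50 defined as 50% effective concentration. Values are the mean of two experiments, with SD normally under 20%.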

[4] = Aqueous solubility in phosphate buffer at pH 7.4; type: physicochemical
Outline: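 Aqueous solubility measured in phosphate buffer at pH 7.4 as a preliminary screen. Reported in µM.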

[5] = Metabolic stability in mouse liver microsomes after 40 mins by LC-MS/MS analysis; type: ADME, Microsome; details: read-out: Stability
[6] = Chemical stability in phosphate buffer after 40 mins at pH 7.4; type: physicochemical; details: pH 7.4, 40 min
Outline: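 Compound incubated in phosphate buffer at pH 7.4 and 37 °C for 40 min. Hydrolysis monitored.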

Plasma = experiment: Prodrug activation in 80% phosphate buffered human plasma assessed as compound remaining after 40 mins at pH 7.4; type: cell-free; details: pH 7.4, 40 min
Outline: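 Incubated in phosphate-buffered 80% human plasma at pH 7.4 and 37 °C. Percent of compound remaining measured at 40 min, along with time-dependent formation of the parent indazole.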

c1cc2[nH]ncc2cc1Nc1ncc(-c2ccc3c(c2)OCO3)o1
selectivity ratio [1]: 31 | CC50 [2]: 83 µM | EC50 [3]: 2.7 µM

COc1ccc(-c2cnc(Nc3ccc4[nH]ncc4c3)o2)cc1
selectivity ratio [1]: > 1 | CC50 [2]: > 100 µM | EC50 [3]: 100 µM

COc1ccccc1-c1cnc(Nc2ccc3[nH]ncc3c2)o1
selectivity ratio [1]: > 1 | CC50 [2]: > 100 µM | EC50 [3]: 100 µM

O=[N+]([O-])c1ccc(N2CCCC(Nc3ccc4[nH]ncc4c3)C2)c(F)c1 (configuration not stated)
selectivity ratio [1]: 10 | EC50 [3]: 13 µM

Clc1ccc(-c2cnc(Nc3ccc4[nH]ncc4c3)o2)cc1
solubility [4]: 0.2 µM (≈ 0.0621 µg/mL) | remaining at 40 min [5]: 83% | selectivity ratio [1]: > 30 | CC50 [2]: > 90 µM | EC50 [3]: 3 µM

COc1cccc(-c2nc(Nc3ccc4[nH]ncc4c3)c3c(F)cccc3n2)c1
selectivity ratio [1]: 10 | EC50 [3]: 11 µM

O=C(NCc1ccc([N+](=O)[O-])cc1F)Nc1ccc2[nH]ncc2c1
selectivity ratio [1]: 15 | EC50 [3]: 6 µM

Clc1ccc(-c2cnc(Nc3ccc4[nH]ncc4c3)o2)cc1Cl
selectivity ratio [1]: > 2.9 | CC50 [2]: > 100 µM | EC50 [3]: 35 µM

COc1ccc(-c2cnc(Nc3ccc4[nH]ncc4c3)o2)cc1OC
selectivity ratio [1]: 50 | CC50 [2]: 21 µM | EC50 [3]: 0.42 µM

Clc1ccccc1-c1cnc(Nc2ccc3[nH]ncc3c2)o1
selectivity ratio [1]: > 11 | CC50 [2]: > 100 µM | EC50 [3]: 9 µM

c1ccc(-c2cnc(Nc3ccc4[nH]ncc4c3)o2)cc1
remaining at 40 min [5]: 9% | selectivity ratio [1]: > 45 | CC50 [2]: > 90 µM | EC50 [3]: 2 µM

COc1cccc(-c2cnc(Nc3ccc4[nH]ncc4c3)o2)c1
selectivity ratio [1]: > 45 | CC50 [2]: > 90 µM | EC50 [3]: 2 µM

O=C(O)CCC(=O)OCn1ncc2cc(Nc3ncc(-c4ccc(Cl)cc4)o3)ccc21
Stability [6]: Stable | Stability (Plasma): 35% | solubility [4]: 60 µM (≈ 26.5 µg/mL)

O=C(O)c1ccccc1C(=O)OCn1ncc2cc(Nc3ncc(-c4ccc(Cl)cc4)o3)ccc21
Stability (Plasma): Stable | solubility [4]: 66 µM (≈ 32.3 µg/mL)

COc1cc(-c2cnc(Nc3ccc4[nH]ncc4c3)o2)ccc1Cl
selectivity ratio [1]: 53 | CC50 [2]: 80 µM | EC50 [3]: 1.5 µM

Clc1cccc(-c2cnc(Nc3ccc4[nH]ncc4c3)o2)c1
selectivity ratio [1]: > 1.9 | CC50 [2]: > 100 µM | EC50 [3]: 54 µM
